Experimental data as given in ChEMBL document CHEMBL3286304, “Cytotoxicity and DNA binding property of the dimers of triphenylethylene-coumarin hybrid with one amino side chain” (Bioorg Med Chem Lett, 2014).
The source made the active and inactive calls. The rule behind the calls is not given here.

Legend:
[1] = test system: A549; test: Antiproliferative activity against human A549 cells after 48 hrs by MTT assay; type: functional, cell-based; conditions: A549, 48 h
[2] = test system: K562; test: Antiproliferative activity against human K562 cells after 48 hrs by MTT assay; type: functional, cell-based; conditions: K562, 48 h
[3] = test system: HeLa; test: Antiproliferative activity against human HeLa cells after 48 hrs by MTT assay; type: functional, cell-based
[4] = test system: MCF7; test: Antiproliferative activity against human MCF7 cells after 48 hrs by MTT assay; type: functional, cell-based; conditions: MCF7, 48 h
[5] = test system: Calf thymus DNA; test: Binding affinity to calf thymus DNA at 25 degC at pH 7.4 after 10 mins by Stern-Volmer plot analysis; type: nucleic-acid assay; conditions: Bos taurus
How it was run: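 Dimer (5.0 × 10^-5 M) titrated with Ct-DNA 0–180 µM in 10 mM phosphate pH 7.4, 50 mM NaCl, 2% DMSO, 25 °C; fluorescence emission near 465 nm, excitation 330–345 nm by compound, slits 5.0 nm; F/F0 versus DNA concentration, Stern–Volmer fitting gives binding constant.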

[6] = test system: Calf thymus DNA; test: Binding affinity to calf thymus DNA assessed as hypsochromic shift at 50 uM at 25 degC at pH 7.4 after 10 mins by UV-vis spectrophotometry; type: nucleic-acid assay; conditions: Bos taurus
How it was run: (§1)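 Ct-DNA titrated (0–180 µM for some dimers, 0–160 µM for others) into dimer at 5.0 × 10^-5 M in 10 mM phosphate buffer pH 7.4, 50 mM NaCl, 2% DMSO, 25 °C; UV–vis absorption followed at λmax; binding constant K by double inverse method.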

[7] = test system: Calf thymus DNA; test: Binding affinity to calf thymus DNA assessed as change in melting temperature at 5 uM after 10 mins by thermal denaturation assay; type: nucleic-acid assay; conditions: Bos taurus
How it was run: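 Melting curves of Ct-DNA (5.0 × 10^-5 M) with or without dimer at 5.0 × 10^-6 M in 1 mM phosphate buffer pH 7.4, 5 mM NaCl, 2% DMSO; heated over roughly 55–85 °C; ΔTm taken relative to DNA alone.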

[8] = Cytotoxicity against mouse skull osteoblasts at 1 uM after 48 hrs by MTT assay; type: cell-based; conditions: osteoblast
[9] = Cytotoxicity against mouse skull osteoblasts at 40 uM after 48 hrs by MTT assay; type: cell-based; conditions: osteoblast
[10] = test system: Calf thymus DNA; test: Binding affinity to calf thymus DNA assessed as hyperchromicity at 50 uM at 25 degC at pH 7.4 after 10 mins by UV-vis spectrophotometry; type: nucleic-acid assay; conditions: Bos taurus; how it was run: as §1
[11] = Cytotoxicity against mouse skull osteoblasts at 20 uM after 48 hrs by MTT assay; type: cell-based; conditions: osteoblast
[12] = test system: Calf thymus DNA; test: Binding affinity to calf thymus DNA at 25 degC at pH 7.4 after 10 mins by UV-vis spectrophotometry; type: nucleic-acid assay; conditions: Bos taurus; how it was run: as §1
[13] = Cytotoxicity against mouse skull osteoblasts at 100 uM after 48 hrs by MTT assay; type: cell-based; conditions: osteoblast
[14] = test system: Calf thymus DNA; test: Binding affinity to calf thymus DNA assessed as DNA intercalation at 20 uM at pH 7.4 after 10 mins by circular dichroism analysis; type: nucleic-acid assay; conditions: Bos taurus
How it was run: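 CD spectra of Ct-DNA (5.0 × 10^-5 M) alone and with dimer at 2.0 × 10^-5 M in 10 mM phosphate buffer pH 7.4, 50 mM NaCl, 2% DMSO, 25 °C.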

[15] = Cytotoxicity against mouse skull osteoblasts at 10 uM after 48 hrs by MTT assay; type: cell-based; conditions: osteoblast

| Compound | IC50 [1] | IC50 [2] | IC50 [3] | IC50 [4] | Kb [5] | Activity [6] | ΔTm [7] | Activity [8] | Activity [9] | Activity [10] | Activity [11] | Kb [12] | Activity [13] | Activity [14] | Activity [15] |
| --- | --- | --- | --- | --- | --- | --- | --- | --- | --- | --- | --- | --- | --- | --- | --- |
| O=C(CCCCC(=O)Nc1ccc(-c2c(-c3ccc(OCCN4CCCC4)cc3)c3ccccc3oc2=O)cc1)Nc1ccc(-c2c(-c3ccc(OCCN4CCCC4)cc3)c3ccccc3oc2=O)cc1 | 22.3 µM | 28 µM | 36.4 µM | 37.6 µM | – | – | – | – | – | – | – | – | – | – | – |
| O=C(CC(=O)Nc1ccc(-c2c(-c3ccc(OCCN4CCCCC4)cc3)c3ccccc3oc2=O)cc1)Nc1ccc(-c2c(-c3ccc(OCCN4CCCCC4)cc3)c3ccccc3oc2=O)cc1 | 8.44 µM | 0.98 µM | 7.82 µM | 8.57 µM | 6.9 ×10⁵ /M | 2 nm | 6 °C | -8.4% | 20.1% | 47% | 0.6% | 4.5 ×10⁵ /M | 36.2% | Active | 0.3% |
| Nc1ccc(-c2c(-c3ccc(OCCN4CCCCC4)cc3)c3ccccc3oc2=O)cc1 | > 50 µM | > 50 µM | > 50 µM | 43.8 µM | – | – | – | – | – | – | – | – | – | – | – |
| O=C(Nc1ccc(-c2c(-c3ccc(OCCN4CCCCC4)cc3)c3ccccc3oc2=O)cc1)c1cccc(C(=O)Nc2ccc(-c3c(-c4ccc(OCCN5CCCCC5)cc4)c4ccccc4oc3=O)cc2)c1 | > 50 µM | > 50 µM | > 50 µM | > 50 µM | 1.3 ×10⁴ /M | 0.5 nm | 2 °C | – | – | 32% | – | 4.8 ×10⁴ /M | – | Active | – |
| O=C(CCCCCCCCC(=O)Nc1ccc(-c2c(-c3ccc(OCCN4CCCCC4)cc3)c3ccccc3oc2=O)cc1)Nc1ccc(-c2c(-c3ccc(OCCN4CCCCC4)cc3)c3ccccc3oc2=O)cc1 | > 50 µM | > 50 µM | > 50 µM | > 50 µM | 2.1 ×10⁴ /M | 1.5 nm | 2.5 °C | – | – | 35% | – | 5.3 ×10⁴ /M | – | Active | – |
| Nc1ccc(-c2c(-c3ccc(OCCN4CCCC4)cc3)c3ccccc3oc2=O)cc1 | > 50 µM | > 50 µM | > 50 µM | 45.7 µM | – | – | – | – | – | – | – | – | – | – | – |
| O=C(Nc1ccc(-c2c(-c3ccc(OCCN4CCCC4)cc3)c3ccccc3oc2=O)cc1)c1cccc(C(=O)Nc2ccc(-c3c(-c4ccc(OCCN5CCCC5)cc4)c4ccccc4oc3=O)cc2)c1 | 15.2 µM | 15.2 µM | 31 µM | 29.5 µM | – | – | – | – | – | – | – | – | – | – | – |
| O=C(CC(=O)Nc1ccc(-c2c(-c3ccc(OCCN4CCCC4)cc3)c3ccccc3oc2=O)cc1)Nc1ccc(-c2c(-c3ccc(OCCN4CCCC4)cc3)c3ccccc3oc2=O)cc1 | 7.73 µM | 3.23 µM | 6.49 µM | 3.52 µM | – | – | – | -10.4% | 14.5% | – | 0.8% | – | 27.4% | – | -1.3% |
| O=C(CCCCCCCCC(=O)Nc1ccc(-c2c(-c3ccc(OCCN4CCCC4)cc3)c3ccccc3oc2=O)cc1)Nc1ccc(-c2c(-c3ccc(OCCN4CCCC4)cc3)c3ccccc3oc2=O)cc1 | 16.9 µM | 18.9 µM | 42.5 µM | 35.9 µM | – | – | – | – | – | – | – | – | – | – | – |
| O=C(CCCCC(=O)Nc1ccc(-c2c(-c3ccc(OCCN4CCCCC4)cc3)c3ccccc3oc2=O)cc1)Nc1ccc(-c2c(-c3ccc(OCCN4CCCCC4)cc3)c3ccccc3oc2=O)cc1 | 27 µM | 23.8 µM | 34.4 µM | 35.4 µM | 3.8 ×10⁵ /M | 1.5 nm | 5.1 °C | – | – | 40% | – | 1.5 ×10⁵ /M | – | Active | – |
